Assay [1] deals with Rattus norvegicus. Briefly: Efficiency of chelation measured as net iron excretion/total iron-binding capacity of 300 umol/kg compound administered po in rats. It counts as functional. In outline: (§1)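 Bile duct-cannulated male Sprague-Dawley rats (~450 g), anesthetized with sodium pentobarbital 55 mg/kg ip. Chelator given po or sc in 40% Cremophor RH-40/water. Bile collected every 3 h for 24 h, urine at 24 h; iron by flame AA. Net excretion is treated minus control. Theoretical output assumes 1:1 or 2:1 ligand/iron by denticity. n = 4; mean ± SEM.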

Assay [2] relates to Monkey. Briefly: Efficiency of chelation measured as net iron excretion/total iron-binding capacity of 150 umol/kg compound administered sc in monkeys. In kind it is functional, Cercopithecidae. In outline: (§2)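 Cebus apella monkeys iron-overloaded with iv iron dextran (~500 mg Fe/kg), rested ≥60 days. Dosed sc as aqueous suspension or sodium salt solution (DFO in sterile H2O, 1 mL/kg). Feces and urine collected at 24 h intervals from 4 days pre-dose to 5 days post-dose; iron by flame AA. Efficiency is 2-day post-dose iron minus 4-day baseline mean, divided by theoretical output. n = 4; mean ± SEM.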

Assay [3] has as its system Monkey. Briefly: Efficiency of chelation measured as net iron excretion/total iron-binding capacity of 300 umol/kg compound administered po in monkeys. It counts as functional, Cercopithecidae.
Assay [4] relates to Rattus norvegicus. Briefly: Efficiency of chelation measured as net iron excretion/total iron-binding capacity of 300 umol/kg compound administered sc in rats. In kind it is functional. An outline of the steps:
as §1

The test system of assay [5] is Monkey. Briefly: Efficiency of chelation measured as net iron excretion/total iron-binding capacity of 300 umol/kg compound administered sc in monkeys. In kind it is functional, Cercopithecidae. In outline:
as §2

In assay [6] the test system is Rattus norvegicus. Briefly: Efficiency of chelation measured as net iron excretion/total iron-binding capacity of 150 umol/kg compound administered sc in rats. It counts as functional. An outline of the steps:
as §1

The test system of assay [7] is Rattus norvegicus. Briefly: Efficiency of chelation measured as net iron excretion/total iron-binding capacity of 150 umol/kg compound administered po in rats. In kind it is functional. An outline of the steps: as §1
The test system of assay [8] is Monkey. Briefly: Efficiency of chelation measured as net iron excretion/total iron-binding capacity of 75 umol/kg compound administered sc in monkey. It counts as functional, Cercopithecidae. An outline of the steps: as §2
The subject of assay [9] is Monkey. Briefly: Efficiency of chelation measured as net iron excretion/total iron-binding capacity of 150 umol/kg compound administered sc in monkey. In kind it is functional, Cercopithecidae. In outline:
as §2

Assay [10] deals with Monkey. Briefly: Efficiency of chelation measured as net iron excretion/total iron-binding capacity of 150 umol/kg compound administered po in monkey. It counts as functional, Cercopithecidae.

For the compound `O=C(O)[C@H]1CSC(c2ccc(O)cc2O)=N1`, the Efficiency worked out at 2.9% with Rattus norvegicus [1]; 5.6% in the assay with Monkey [2]; 5.3% in the assay on Monkey [3]; 2.1% with Rattus norvegicus [4]; 5.3% in the assay with Monkey [5].

Consider `O=C(O)[C@H]1CSC(c2cc(CCCOCCCOCCCc3cc(C4=N[C@@H](C(=O)O)CS4)c(O)cc3O)c(O)cc2O)=N1`, for which the Efficiency in the assay on Rattus norvegicus [6] is 6.5%; in the assay on Rattus norvegicus [7], 0.9%; in the assay with Monkey [8], 3.2%; in the assay on Monkey [9] it was 2.1%.

Consider `CC(=O)N(O)CCCCCNC(=O)CCC(=O)N(O)CCCCCNC(=O)CCC(=O)N(O)CCCCCN` [DEFEROXAMINE], for which the Efficiency is listed as 2.8% with Rattus norvegicus [6], 1.1% with Rattus norvegicus [7], 0.1% with Monkey [10] and 5.5% with Monkey [9].

The values above are taken from ChEMBL document CHEMBL1144875, “Desferrithiocin analogue based hexacoordinate iron(III) chelators” (2003).
